Experimental data taken from ChEMBL document CHEMBL1134531, “Peptide analogues of a subdominant epitope expressed in ebv-associated tumors: synthesis and immunological activity” (J Med Chem, 2001).
One block for each compound: values may come before it. Residues, ends and D or L forms follow the SMILES beside them. *: point of attachment. X3 = OC[C@H]1O[C@H](*)[C@H](O)[C@H](O)[C@@H]1O

Tests used:
[1] = Half life to evaluate susceptibility to enzymatic hydrolysis by incubating at 37 degree C in culture medium.; type: ADME
In short: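 Peptide (5 mg in acetonitrile/H₂O 1:1, 50 μL) added to 0.5 mL RPMI containing 10% fetal calf serum and incubated at 37 °C for up to 360 min. Reaction stopped with ethanol and centrifuged, then supernatant analysed by RP-HPLC. T1/2 taken from a least-squares linear regression of log nonapeptide concentration versus time, using at least five points.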

[2] = Half life to evaluate susceptibility to enzymatic hydrolysis by incubating at 37 degree C in human plasma; type: ADME
In short: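 Peptide (5 mg in acetonitrile/H₂O 1:1, 50 μL) mixed into 0.5 mL heparinized human plasma and incubated at 37 °C for up to 360 min. Ethanol added to stop the reaction, then centrifugation and RP-HPLC of the supernatant. Half-life obtained by least-squares linear regression of log nonapeptide concentration against time, with at least five time points.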

Compound: CSCC[C@@H](NC(=O)[C@@H](NC(=O)[C@H](CC(C)C)NC(=O)[C@H](CC(C)C)NC(=O)CNC(=O)[C@H](C)NC(=O)[C@H](CC(C)C)NC(=O)[C@@H](N)Cc1ccc(O)cc1)[C@@H](C)O)C(=O)N[C@H](C(=O)O)C(C)C
half-life [1]: > 6 h
half-life [2]: 0.597 h

Compound: CSCC[C@H](NC(=O)[C@@H](NC(=O)[C@H](CC(C)C)NC(=O)[C@H](CC(C)C)NC(=O)CNC(=O)[C@H](C)NC(=O)[C@H](CC(C)C)NC(=O)[C@@H](N)Cc1ccc(O)cc1)[C@@H](C)O)C(=O)N[C@H](C(=O)O)C(C)C
half-life [1]: 1.37 h
half-life [2]: 0.212 h

Compound: CSCC[C@H](NC(=O)[C@@H](NC(=O)[C@H](CC(C)C)NC(=O)[C@H](CC(C)C)NC(=O)CNC(=O)[C@H](C)NC(=O)[C@H](CC(C)C)NC(=O)[C@@H](N)Cc1ccc(O)cc1)[C@@H](C)O)C(=O)N[C@@H](C(=O)O)C(C)C
half-life [1]: > 6 h
half-life [2]: 4.53 h

half-life [1]: > 6 h
half-life [2]: 1.01 h
Compound: CSCC[C@H](NC(=O)[C@@H](NC(=O)[C@H](CC(C)C)NC(=O)[C@H](CC(C)C)NC(=O)CNC(=O)[C@H](C)NC(=O)[C@H](CC(C)C)NC(=O)[C@@H](N)Cc1ccc(O)cc1)[C@@H](C)O[C@H]1O[C@H](CO)[C@@H](O)[C@@H](O)[C@H]1O)C(=O)N[C@H](C(=O)O)C(C)C (H-YLAGLLT(X3)MV-OH)

Compound: CSCC[C@H](NC(=O)[C@@H](NC(=O)[C@H](CC(C)C)NC(=O)[C@H](CC(C)C)NC(=O)CNC(=O)[C@H](C)NC(=O)[C@H](CC(C)C)NC(=O)[C@@H](N)Cc1ccc(O)cc1)[C@@H](C)O)C(=O)N(CC(=O)O)C(C)C (HELM PEPTIDE1{Y.L.A.G.L.L.T.M.[CC(C)N(CC(=O)O)[*:1]]}$$$$V2.0)
half-life [1]: > 6 h
half-life [2]: > 6 h

Compound: CSCC[C@H](NC(=O)[C@@H](NC(=O)[C@H](CC(C)C)NC(=O)[C@H](CC(C)C)NC(=O)CNC(=O)[C@H](C)NC(=O)[C@H](CC(C)C)NC(=O)[C@@H](N)Cc1ccc(O)cc1)[C@@H](C)O)C(=O)N[C@H](CO)C(C)C (HELM PEPTIDE1{Y.L.A.G.L.L.T.M.[CC(C)[C@@H](CO)N[*:1]]}$$$$V2.0)
half-life [1]: > 6 h
half-life [2]: 1.66 h

Compound: CSCC[C@H](NC(=O)[C@@H](NC(=O)[C@H](CC(C)C)NC(=O)[C@H](CC(C)C)NC(=O)CNC(=O)[C@H](C)NC(=O)[C@H](CC(C)C)NC(=O)[C@@H](N)Cc1ccc(O)cc1)[C@@H](C)O)C(=O)N(C)[C@H](C(=O)O)C(C)C (HELM PEPTIDE1{Y.L.A.G.L.L.T.M.[meV]}$$$$V2.0)
half-life [1]: > 6 h
half-life [2]: > 6 h

Compound: CC(C)C[C@H](NC(=O)CNC(=O)[C@H](C)NC(=O)[C@H](CC(C)C)NC(=O)[C@@H](N)Cc1ccc(O)cc1)C(=O)N[C@@H](CC(C)C)C(=O)N[C@H](C(=O)N[C@@H](CC[S+](C)[O-])C(=O)N[C@H](C(=O)O)C(C)C)[C@@H](C)O (some centres not stated) (HELM PEPTIDE1{Y.L.A.G.L.L.T.[CS(=O)CC[C@H](N[*:1])C(=O)[*:2]].V}$$$$V2.0)
half-life [1]: 1.56 h
half-life [2]: 0.522 h

Compound: CSCCN(CC(=O)N[C@H](C(=O)O)C(C)C)C(=O)[C@@H](NC(=O)[C@H](CC(C)C)NC(=O)[C@H](CC(C)C)NC(=O)CNC(=O)[C@H](C)NC(=O)[C@H](CC(C)C)NC(=O)[C@@H](N)Cc1ccc(O)cc1)[C@@H](C)O (HELM PEPTIDE1{Y.L.A.G.L.L.T.[CSCCN(CC(=O)[*:2])[*:1]].V}$$$$V2.0)
half-life [1]: > 6 h
half-life [2]: 0.86 h

Compound: CSCC[C@@H](CN[C@H](C(=O)O)C(C)C)NC(=O)[C@@H](NC(=O)[C@H](CC(C)C)NC(=O)[C@H](CC(C)C)NC(=O)CNC(=O)[C@H](C)NC(=O)[C@H](CC(C)C)NC(=O)[C@@H](N)Cc1ccc(O)cc1)[C@@H](C)O (HELM PEPTIDE1{Y.L.A.G.L.L.T.[CSCC[C@@H](CN[C@H](C(=O)O)C(C)C)N[*:1]]}$$$$V2.0)
half-life [1]: > 6 h
half-life [2]: 5.07 h

Compound: H-YLAGLLTMV-NH2
half-life [1]: > 6 h
half-life [2]: 0.657 h
